Measured values published in article PMC8604242 (Clinical and Translational Science, 2021).
“Also recorded” adds a separate entry of the source. Where two headings read alike, the source gives them in different places.

Key:
human hepatocytes = conditions: cited from earlier work
rat hepatocytes = conditions: cited from earlier work
[1] = Mass balance: excretion of total radioactivity in urine and feces; type: in vivo, human
Outline: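 Six healthy men received one oral 75‑mg solution (30 ml, ~3.6 MBq/~100 μCi ¹⁴C label), followed by two 50‑ml bottle rinses. Urine got scintillation cocktail directly. Feces were homogenized with equal weight of water, dried, and combusted with CO2 trapped in absorber. LSC was done in duplicate. Excretion was expressed against the administered radioactive dose over nominal collection intervals, with descriptive statistics.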

[2] = Metabolite profiling and identification in plasma, urine and feces; type: in vivo, human
Outline: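 UPLC‑HR‑MS (QTof) with the eluent fractionated every 7 s, off‑line microplate scintillation counting, and reconstructed radiochromatograms. Urine and feces were pooled per participant covering ≥90% of excreted radioactivity, excluding low‑radioactivity intervals. Plasma (1–24 h) was exhaustively extracted with ethanol/acetonitrile, evaporated under nitrogen at 37°C, and redissolved in ACN/MeOH/water 1+1+8. Nonextractable radioactivity was the precipitate counted by LSC, as % of total. AUCs were noncompartmental.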

BTK = conditions: cited from earlier work
[3] = test system: patients with relapsing MS; conditions: cited from earlier work
[4] = Plasma PK of evobrutinib by validated LC-MS/MS; type: in vivo, human
Outline: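 Unlabeled drug was measured in K2EDTA plasma (100 µL) by validated LC‑MS/MS with an isotopically labeled internal standard. LLOQ was 0.600 ng/ml, linear to 600 ng/ml with 1/x2‑weighted regression. Participants were six healthy men given a single oral 75‑mg solution dose. Noncompartmental Cmax, Tmax, AUC, t1/2, Vz/F and CL/F used actual sampling times. Parent AUC was related to plasma total‑radioactivity AUC.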

Safety = type: in vivo, human; conditions: single dose of ^14C-evobrutinib
[5] = cited from earlier work
[6] = type: in vivo, human; conditions: for AUC0-t of total radioactivity, GM (GM CV, %) / AUC0–24h of total radioactivity, GM (GM CV, %) / Cmax of total radioactivity, GM (GM CV, %) / Tmax of total radioactivity, median (min, max): single 75-mg oral dose
Outline: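 After a single oral 75‑mg ¹⁴C dose in six healthy men, total radioactivity was measured by duplicate LSC. Plasma was spiked directly with cocktail; whole blood was solubilized and decolorized first. Plasma LLOQ was 9.91 ng eq/ml (30 dpm/ml), with sampling from 0.25 h postdose. Noncompartmental parameters used actual sampling times, with descriptive statistics.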

[7] = single 75-mg oral dose of ^14C-evobrutinib, six healthy men, within 168 h

Nc1ncnc(NCC2CCN(C(=O)C(O)CO)CC2)c1-c1ccc(Oc2ccccc2)cc1 (centres unmarked) [evobrutinib‐diol]
Rank among metabolites in human hepatocytes (human hepatocytes): main metabolite

hydroxyl‐evobrutinib
Rank among metabolites in rat hepatocytes (rat hepatocytes): most abundant metabolite

C=CC(=O)N1CCC(CNc2ncnc(N)c2-c2ccc(Oc3ccccc3)cc2)CC1 [evobrutinib]
Unchanged evobrutinib in excreta (urine or feces) ([1]; single 75-mg oral dose): No unchanged evobrutinib was detected; also recorded: No unchanged evobrutinib was recovered
Total radioactivity excreted in feces, arithmetic mean percentage of dose [1, 7]: 71.0%
Total radioactivity excreted in urine, arithmetic mean percentage of dose [1, 7]: 20.6%
Radioactive dose excreted in feces within 96 h, range ([1]; single 75-mg oral dose, 0-96 h): 66.4–73.5%
Total radioactivity excreted within 72 h after administration (mean) ([1]; single 75-mg oral dose, urine plus feces, first 72 h): 85.3%
Mean total radioactivity recovery within 96 h ([1]; single 75-mg oral dose, urine plus feces, within 96 h): 89.7%
Mean total radioactivity recovery ([1]; single 75-mg oral dose, urine plus feces, within 168 h): 91.6%
Number of metabolites detected and elucidated in feces ([2]; feces): 30
Number of phase I metabolites fully or partially elucidated ([2]; in vivo): 40
Number of phase II metabolites fully or partially elucidated ([2]; in vivo): 18
Total number of metabolites identified in urine, feces, and plasma ([2]; in vivo): 58
Number of metabolites detected and elucidated in plasma ([2]; plasma): 24
Geometric mean AUC0–24 of nonextractable radioactivity ([2]; plasma, after exhaustive extraction): 1085 h٠ng eq/ml
Unchanged evobrutinib in feces ([2]; pooled feces): not detected
Unchanged evobrutinib in urine metabolite profiles ([2]; pooled urine): not detected
Number of metabolites detected and elucidated in urine ([2]; urine): 41
BTK occupancy after multiple daily dosing (BTK; 25 mg, multiple daily dosing, healthy participants): Full BTK occupancy
BTK occupancy at 96 h (BTK; doses of greater than or equal to 100 mg): greater than 50%
Maximum BTK occupancy (BTK; reached within ~ 4 h after single doses of greater than or equal to 200 mg): > 90%
Number of different metabolites formed (human hepatocytes; rat and human hepatocytes): 23
Total number of gadolinium-enhancing lesions on T1-weighted MRI versus placebo ([3]; 75 mg q.d. and b.i.d., over 24 weeks): significantly reduced
Severity of the majority of TEAEs [3]: mild or moderate
Cmax ([4]; human, plasma, po, 75 mg): 321 ng/mL
Half-life ([4]; human, plasma, po, 75 mg): 79.8 min
Vd/F ([4]; human, plasma, po, 75 mg): 381 L
Time of individual maximum evobrutinib plasma concentration, range ([4]; plasma, postdose): 0.25 to 0.50 h
AUC0-t of evobrutinib, GM (GM CV, %) ([4]; plasma, single 75-mg oral dose): 375 (19.4) ng (eq) h/ml
AUC0–24h of evobrutinib, GM (GM CV, %) ([4]; plasma, single 75-mg oral dose): 378 (19.4) ng (eq) h/ml
CL/F, GM (GM CV, %) ([4]; plasma, single 75-mg oral dose): 199 (19.4) L/h
Tmax of evobrutinib, median (min, max) ([4]; plasma, single 75-mg oral dose): 0.5 h
Tmax of evobrutinib, median (min, max) ([4]; plasma, single 75-mg oral dose, listed as Evobrutinib): 0.50 (0.25, 0.55) h
Parent drug share of total radioactivity plasma exposure (AUC) ([4]; single dose): 10–13%
Nausea, headache, epistaxis, and nasopharyngitis, number of participants each (Safety): 1 participant each
Oropharyngeal pain, number of participants (Safety): 2 participants
Serious AEs, deaths, or withdrawals (Safety): no serious AEs, deaths, or withdrawals
Severity and relatedness of AEs (Safety): mild and not considered study treatment related
Participants who experienced an adverse event (Safety; four of six participants): 67%
Half-life ([5]; 25–200 mg doses): 1.8 to 2.6 h
Participants with treatment-emergent adverse events ([5]; after multiple-dosing, 13 participants): 48.1%
Participants with treatment-emergent adverse events ([5]; after single-dosing, nine participants): 25%
Severity of most TEAEs [5]: mild
Half-life ([5]; healthy participants): ~ 2 h
Time to reach maximum plasma concentration (Tmax) ([5]; healthy participants): ~ 0.5 h
Dose-proportionality, accumulation and time-dependency of PK ([5]; single 25-500 mg, 25-200 mg q.d. for 14 days): dose‐proportional, with no accumulation or time‐dependency with repeat dosing
Mean blood to plasma ratio of total radioactivity ([6]; at 72 and 96 h postdose): 1.6
Mean blood to plasma ratio of total radioactivity ([6]; at 0.25 h postdose): 0.6
Time of individual maximum total radioactivity concentration in plasma, range ([6]; plasma, postdose): 0.25 to 1 h
AUC0-t of total radioactivity, GM (GM CV, %) ([6]; plasma): 3915 (32.7) ng (eq) h/ml
AUC0–24h of total radioactivity, GM (GM CV, %) ([6]; plasma): 2805 (14.8) ng (eq) h/ml
Cmax of total radioactivity, GM (GM CV, %) ([6]; plasma): 1047 (22.8) ng eq/ml
Tmax of total radioactivity, median (min, max) ([6]; plasma): 0.5 h
Tmax of total radioactivity, median (min, max) ([6]; plasma, listed as 14C‐radiolabeled evobrutinib): 0.50 (0.25, 1.00) h
AUC0-t of total radioactivity, GM (GM CV, %) ([6]; whole blood): 4944 (13.6) ng (eq) h/ml
AUC0–24h of total radioactivity, GM (GM CV, %) ([6]; whole blood): 2001 (9.9) ng (eq) h/ml
Cmax of total radioactivity, GM (GM CV, %) ([6]; whole blood): 623 (25.5) ng eq/ml
Tmax of total radioactivity, median (min, max) ([6]; whole blood): 0.5 h
Tmax of total radioactivity, median (min, max) ([6]; whole blood, listed as 14C‐radiolabeled evobrutinib): 0.50 (0.25, 1.00) h
